High-throughput results (PubChem BioAssay)
TNF necrop inh: inhibitors of TNF-alpha induced necroptosis in Jurkat FADD-/- cells. Jurkat FADD-/- TNF necroptosis rescue, ATP luminescence, 24 h; 0 = TNF only, 100 = no-TNF cells. activation (protection from cell death), % at 10 µM. hit rate 0.068% among 220,000. AID 463075;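 active = activation, meaning protection from cell death, of at least 50% relative to plate controls; inactive = activation below 50%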;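 note: necroptosis triggered by 40 ng/mL TNF-alpha added together with compound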
MDM2 E3 inh: Mdm2 E3 ligase (human) inhibition; cell-based MDM2 ubiquitination luciferase reporter, 2 h; 0 = plate control, 100 = twice control, blank-subtracted; hit rate 0.11% among 210,000; signal enhancement, % at 5 µM; AID 1230;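 active = signal enhancement of 30% or more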;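 note: luminescence tracks abundance of the self-degrading MDM2-luciferase fusion protein; higher signal means inhibition of MDM2 E3 ligase activity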
Target sequence (Q00987 whole entry, looked up, the tested form may be a part): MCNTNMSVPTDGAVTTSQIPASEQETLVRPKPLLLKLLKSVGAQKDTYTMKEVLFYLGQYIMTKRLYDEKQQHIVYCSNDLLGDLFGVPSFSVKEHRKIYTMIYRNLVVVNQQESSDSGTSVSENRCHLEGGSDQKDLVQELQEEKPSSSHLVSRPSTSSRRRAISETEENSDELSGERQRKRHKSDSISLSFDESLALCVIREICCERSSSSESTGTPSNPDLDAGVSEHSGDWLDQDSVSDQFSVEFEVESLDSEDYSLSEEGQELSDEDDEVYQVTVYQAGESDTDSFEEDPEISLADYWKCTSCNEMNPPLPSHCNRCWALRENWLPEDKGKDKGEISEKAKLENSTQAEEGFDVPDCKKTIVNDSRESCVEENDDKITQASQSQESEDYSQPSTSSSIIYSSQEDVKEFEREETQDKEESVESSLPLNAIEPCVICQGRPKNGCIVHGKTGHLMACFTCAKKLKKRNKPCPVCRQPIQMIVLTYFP
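test system = mammalian cells stably expressing self-ubiquitinating, self-degrading MDM2 E3–luciferase fusion | quantity = 2000 cells/well | incubation = cell settling 4 h, compound treatment 2 h, both 37 °C | signal = luminescence with SteadyLite reagent, 15 min at room temperature | evaluation = % enhancement relative to plate controls after blank subtraction | benchmarks = plate controls and plate blanks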
Beta2AR agonist: activates human beta-2 adrenergic receptor causing internalization; P07550; Am2.2-beta2AR cells, FAP receptor internalization, flow cytometry; response, % (test concentration not listed); hit rate 0.43% among 340,000;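 active = response above a set limit, near 3 SD of response in nonfluorescent compounds, cut at about 42% in these data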
L929 necroptosis: blocks zVAD induced death of L929 cells. hit rate 0.38% among 220,000. L929 zVAD necroptosis rescue, ATP luminescence, 24 h; with zVAD 60 µM. viability rescue, % at 10 µM;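 active = activation, scaled between plate controls, above about 75%, limit read from the data; inactive = activation under that limit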;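 note: 0% = zVAD with DMSO and 100% = DMSO alone without zVAD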
Dynein cargo inh: dynein cargo transport inhibition; z-score, hits read low; 3617.4 mouse cells, GR-EGFP nuclear translocation imaging; test concentration mostly 20 µM; stimulated with dexamethasone, 1 µM; active compounds read low; hit rate 0.47% among 220,000; AID 1381;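 active = plate z-score of nuclear minus cytoplasmic receptor signal below a set negative limit, without overly bright fluorescence or cell loss, cut at about -3.5 in these data, passing the limit was not always enough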;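 note: z-score of nuclear minus cytoplasmic ring GR-EGFP intensity difference per well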
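Medium: Induction medium lacking tetracycline, stripped serum | Probe or stimulus: 1.0 µM final dexamethasone stimulus | Schedule: 48 h induction, then 1 h compound, then 30 min agonist, 37 °C | Signal: Automated 10x imaging of fixed Hoechst-stained cells | Evaluation: Per-cell GR-EGFP intensity, nucleus versus surrounding cytoplasmic ring, well-averaged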
* = called active by the depositor; / = no result given. Compounds with a hit are over-represented: about 0.97% of the library has one in this group of screens.

SMILES	TNF necrop inh	MDM2 E3 inh	Beta2AR agonist	L929 necroptosis	Dynein cargo inh
CCOC(=O)CSc1nc2c(c(-c3ccc(C)o3)c1C#N)CCCC2	-1	-4	11	0	-1.3
Brc1ccccc1-c1nnc2sc(Cc3ccccc3)nn12	-1	-20	-3	0	0.28
CC(=O)Nc1ccccc1C	/	/	5	/	/
O=C1C(Cl)=C(NC(=O)c2ccccc2)C(=O)C(Cl)=C1NC(=O)c1ccccc1	/	/	56*	/	/
O=C(NNc1c2ccccc2nc2ccccc12)c1ccccc1O	0	2	53*	2	-0.55
CN(CC(=O)Nc1ccccc1Br)C(=O)C(Cc1ccccc1)NC(=O)c1ccccc1 (stereo unspecified)	/	/	4	/	/
CCOC(=O)/C(=C\c1ccc(OC(F)F)cc1)C1=Nn2c(nnc2-c2ccc(Cl)cc2)SC1	-10	7	80*	-1	-2.6
O=C(O)c1ccc2c(c1)N(Cc1ccccc1F)C(=O)c1ccccc1S2=O (stereo unspecified)	-1	71*	4	0	-0.049
c1ccc(CCNc2ccnc3cc4ccccc4cc23)cc1	-14	-39	81*	-3	-5
Cc1cc(NC(=O)c2noc3c2CCCC3)nn1Cc1ccc(Cl)cc1	-1	-11	-5	82*	-1.3
CCN(CCCNC(=O)CCCN1C(=O)COc2ccc(C)cc21)c1cccc(C)c1	-1	-9	-1	0	0.2
Cc1cccc2c(N=NC(=O)C(C)n3cnc4ccccc4c3=O)c(O)[nH]c12 (stereo unspecified)	/	/	-3	/	/
CC1(C)Cc2c(ccc3ccccc23)-c2nnc(-c3cccnc3)n21	-5	6	-10	0	-0.67
Cn1c(=O)c2c(c3ccccc31)OC(C)(C)CC2	-1	4	-2	-1	3.6
Cc1cc(=O)oc2cc(OCc3ccc(C(=O)N4CCN(c5ccc([N+](=O)[O-])cc5)CC4)cc3)ccc12	2	-2	-11	/	-0.15
CN(CC(=O)N1CCCCCC1)S(=O)(=O)c1ccc(Br)cc1	/	/	0	/	/
Cc1ccc(S(=O)(=O)/N=C2/C=C(Sc3ncn[nH]3)C(=O)c3ccccc32)c(C)c1	-9	6	/	3	-3.6*
CN(C(=O)CS(=O)(=O)c1cn(CC(=O)N2CCCCC2)c2ccccc12)c1ccccc1	/	/	4	/	/
O=C(/C=C/c1ccccc1)c1ccccn1	-10	-13	4	0	-3.8*
Cc1ccc(S(=O)(=O)Nc2ccc(O)c(Sc3ncn[nH]3)c2)cc1	1	-9	-1	1	-0.039
O=C(c1ccccc1OCc1ccc(Cl)cc1)N1CCN(c2ccccn2)CC1	/	/	-5	/	/
CCC(=O)Oc1cccc(C(=O)Nc2cccc(NC(=O)c3ccco3)c2)c1	/	/	-5	/	/
O=C/C=C/c1c(-c2ccccc2)cc2oc3ccccc3cc1-2	/	/	64*	/	/
CCN1CCN(c2nc(N)c([N+](=O)[O-])c(Nc3ccc(C)c(C)c3)n2)CC1	2	-13	63*	2	-0.21
Cn1nc([N+](=O)[O-])nc1Sc1nnc(-c2ccccc2)o1	-11	-7	13	-1	-3.7*
SMILES	TNF necrop inh	MDM2 E3 inh	Beta2AR agonist	L929 necroptosis	Dynein cargo inh
O=C(Nc1cccc2cccnc12)c1ccc(Br)o1	-5	-12	2	76*	-0.16
COc1ccc(Cl)cc1NC(=S)Nc1ccccc1C	-2	-17	-4	-1	-1
CCC(=O)n1nc(-c2cccnc2)nc1NCc1ccc(F)cc1	2	-7	1	72	-0.84
COCCNc1nc2nonc2nc1N(C)Cc1cccc2cnccc12	1	48*	-3	1	0.91
O=[N+]([O-])C1=CC=C2C(=NC3(CCCCC3)N2O)C1=NCCc1ccccc1	-3	31*	-4	0	-1.5
O=c1[nH]c(CN2CCc3ccccc3C2)nc2ccccc12	1	-12	-1	1	0.18
COC(C(=O)Nc1ccc(F)cc1)c1ccccc1 (stereo unspecified)	98*	/	7	/	0.14
c1ccc2c(c1)Nc1nccnc1S2	22	3	1	85*	-0.38
O=C(Cc1cccs1)Nc1nc(-c2ccc(F)c(F)c2)cs1	/	/	10	/	/
CC(=O)N(C1=C(Cl)C(=O)c2ccccc2C1=O)C1CCCCC1	-32	-85	64*	-2	-6*
Cc1cc(C)c2nc(Cl)c(CN(Cc3ccco3)C(=O)Nc3ccccc3C)cc2c1	-18	0	42*	-1	1.7
O=C(c1cccs1)N1N=C(c2ccccc2)CC1c1ccccc1 (stereo unspecified)	-3	3	-4	0	0.053
COc1cc2c(O)c3c(c(-c4ccc5c(c4)OCO5)c2cc1OC)C(=O)OC3	-3	-5	45*	1	2
Cc1nnc(Sc2nc3ccccc3o2)c2ccccc12	-10	-18	3	0	-1.6
CCCCS(=O)(=O)/C=C\C1C2C=CC(C2)C1S(=O)(=O)CCCC (stereo unspecified)	-3	-11	-2	0	0.41
Cc1ccc(S(=O)(=O)/N=C2/C=C(Sc3ncn[nH]3)C(=O)c3ccccc32)cc1	0	5	85*	2	-3.7*
C/C(=C\c1ccccc1)C(=O)Nc1nccs1	5	-20	5	10	-0.39
Cc1cnc(C(=O)OC(C)C(=O)Nc2cccc3ccccc23)cn1 (stereo unspecified)	/	/	-4	/	/
NS(=O)(=O)c1ccc(Sc2nc3ccccc3s2)c([N+](=O)[O-])c1	-25	-4	1	0	0.097
CCOC(=O)/C(=C\c1ccc(Cl)cc1)c1nc2sc(C)c(C)c2c(=O)[nH]1	1	-3	51*	0	-3.4
CCCCOc1ccc(Br)cc1/C(C)=N/NC1=NCCN1	-9	-13	48*	-2	-0.32
O=C(COC(=O)c1ccc2c(c1)OCO2)Nc1ccccc1F	/	/	7	/	/
Cc1noc(C)c1COc1ccc(C(=O)NCc2ccccn2)cc1	0	68*	11	0	-0.58
C/C(=N\NC(=O)c1ccccc1)c1ccc(N2CCOCC2)cc1	0	5	1	-1	-3.6*
COc1ccc(-c2cc(-c3ccccc3)c(C#N)c(S(C)=O)n2)cc1 (stereo unspecified)	-13	10	44*	23	-1.6
O=C(N=Nc1c(O)[nH]c2ccc([N+](=O)[O-])cc12)c1ccccc1Cl	-1	-11	-2	2	-0.57
Cn1c(C(=O)O)c(CC(=O)Nc2ccc3c(c2)OCCO3)c2ccccc21	0	-1	-1	1	-0.25
CCOC(=O)c1c(SCCN2CCCC2)n(-c2ccccc2)c(=S)n(-c2ccccc2)c1=O	/	/	53*	/	/
